# Bioassay records as filed in PubChem.
# In the library only some 2.9% were active in any assay of this set; here they are far more common.
# TRPC4 act – opens the mouse TRPC4 cation channel; Q9QUQ5; HEK293 TRPC4beta/mu-opioid, Fluo4 calcium fluorescence; stronger effect = higher value; B-score at 10 µM; hit rate 0.49% among 310,000; AID 2237;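 active = B-score above 5 SD of library B-scores, and initial fluorescence ratio not above library mean plus 5 SD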;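 also: positive B-score marks a calcium rise read as TRPC4 activation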
#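 Assay system – TRPC4beta and mu-opioid receptor HEK293 stable cells · Measured by – Fluo4 fluorescence, kinetic · Schedule – dye loading 45 min room temperature, 110 s kinetic read · Read-out – B-scored integrated calcium fluorescence ratio · Controls – buffer and maximal DAMGO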
# Kir21 inh – Kir2.1 (mouse) channel inhibition | P35561 | HEK293-Kir2.1, FluxOR thallium flux fluorescence; stronger effect = lower value | B-score at 10 µM | hit rate 0.85% among 310,000 | AID 1672;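 active = fluorescence ratio B-score at or below minus 3 SD of library scores, with starting-brightness B-score within 2 SD, cut at about -4.2 in these data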;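 also: channel flux triggered by added potassium and thallium sulfate stimulus; B-score of peak minus minimum fluorescence over baseline after thallium stimulus; more negative B-score means stronger Kir2.1 block with less thallium influx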
# TRPC4 block – TRPC4 (mouse) channel inhibition | hit rate 0.39% among 300,000 | Q9QUQ5 | AID 2247 | HEK293 TRPC4beta/mu-opioid, DAMGO-evoked Fluo4 calcium flux; stronger effect = lower value | B-score at 10 µM;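 active = B-score over 3 SD under the library average, no early fluorescence shift, positive overall ratio signal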
#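 Assay system: Stable TRPC4beta/mu-opioid receptor HEK293 cells | Reagent: DAMGO in two steps, submaximal then maximal | Compound dosing: Single concentration per test compound | Signal: Fluo4 Ca2+ flux fluorescence | Evaluation: Per-well B score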
# TRPC6 inhibitor – mouse TRPC6 channel inhibition; Q61143; HEK293-TRPC6, membrane potential dye, ACh-evoked depolarization; stronger effect = lower value; B-score at 10 µM; hit rate 1.1% among 310,000; AID 2553;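 active = B-score under library mean minus 3 SD, initial fluorescence not abnormally high, positive integrated signal ratio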;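 also: B-score derived from integrated fluorescence ratio over the kinetic read; more negative B-score means stronger inhibition of depolarization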
# Target sequence (Q61143 whole entry, looked up): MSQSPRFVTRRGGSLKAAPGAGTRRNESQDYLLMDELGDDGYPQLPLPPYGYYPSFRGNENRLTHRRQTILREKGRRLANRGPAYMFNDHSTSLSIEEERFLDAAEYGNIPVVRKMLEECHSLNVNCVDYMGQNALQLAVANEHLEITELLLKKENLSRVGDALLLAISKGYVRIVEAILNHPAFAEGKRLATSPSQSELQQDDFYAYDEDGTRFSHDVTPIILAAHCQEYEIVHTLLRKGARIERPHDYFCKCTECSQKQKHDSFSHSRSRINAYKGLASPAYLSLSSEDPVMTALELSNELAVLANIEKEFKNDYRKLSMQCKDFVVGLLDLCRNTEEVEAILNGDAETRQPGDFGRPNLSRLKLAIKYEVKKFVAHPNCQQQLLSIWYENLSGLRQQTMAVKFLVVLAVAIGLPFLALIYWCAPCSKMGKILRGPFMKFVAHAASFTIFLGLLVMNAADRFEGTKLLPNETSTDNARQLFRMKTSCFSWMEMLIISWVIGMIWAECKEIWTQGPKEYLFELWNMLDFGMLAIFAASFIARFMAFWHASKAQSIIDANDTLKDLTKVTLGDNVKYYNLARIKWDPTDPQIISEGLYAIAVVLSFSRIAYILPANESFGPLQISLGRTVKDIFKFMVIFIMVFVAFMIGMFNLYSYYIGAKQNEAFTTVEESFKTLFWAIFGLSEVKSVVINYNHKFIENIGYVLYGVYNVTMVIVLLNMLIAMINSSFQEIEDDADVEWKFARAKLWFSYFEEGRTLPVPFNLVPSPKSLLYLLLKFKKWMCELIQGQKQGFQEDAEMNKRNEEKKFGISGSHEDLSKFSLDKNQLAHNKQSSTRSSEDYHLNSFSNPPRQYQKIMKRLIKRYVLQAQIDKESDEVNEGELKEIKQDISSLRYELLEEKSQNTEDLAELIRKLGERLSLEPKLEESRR
# TRPC6 act – mouse TRPC6 channel activation; HEK293-TRPC6 membrane potential dye fluorescence; stronger effect = higher value; B-score at 10 µM; hit rate 0.13% among 310,000; AID 2550;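 active = B-score of the integrated fluorescence ratio above library mean plus 3 SD, and starting fluorescence ratio within library mean plus 5 SD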;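 also: higher score means more depolarization so channel activation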
# TRPC4 PAM – allosteric potentiators of mouse TRPC4 channel | hit rate 0.42% among 310,000 | HEK293 TRPC4beta/mu-opioid, DAMGO EC20, Fluo-4 Ca2+ flux; stronger effect = higher value | B-score at 10 µM | AID 2227 | Q9QUQ5;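 active = B-score of calcium response area above 5 SD of library B-scores, with initial fluorescence ratio within 5 SD of library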;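 also: B-score of integrated fluorescence ratio over time as area under calcium response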
# TRPC4 spec 2 – second selectivity test of TRPC6 inhibitors: effect on mouse TRPC4; shares compounds with TRPC6 inhibitor; HEK293 TRPC4/MOR, membrane potential dye fluorescence; channel activated by saturating DAMGO dose; inhibition, % at 10 µM; hit rate 42% among 920;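 active = compounds whose fluorescence signal differed from control wells by over 3 SD, either direction, in both duplicate plates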
# TRPC4 spec – selectivity of TRPC6 inhibitors: effect on mouse TRPC4; shares compounds with TRPC6 inhibitor; HEK293 TRPC4/mu-opioid, membrane potential fluorescence; hit rate 61% among 920; activity change, negative = inhibition, % at 10 µM; AID 2777;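 active = rise or fall in signal beyond 3 SD of buffer-only wells in both replicate plates, either sign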;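 also: integrated kinetic ratio of fluorescence range over baseline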
# HEK293 MPD ctr 2-1 – second counter-screen for TRPC6 inhibitors: parental HEK293 cells; shares compounds with TRPC6 inhibitor; parental HEK293 membrane potential dye fluorescence; maximal acetylcholine challenge after compound addition; signal change vs control, % at 10 µM; hit rate 31% among 920;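 active = membrane potential signal moving either way by over 3 SD of the maximum-effect control, in both duplicate plates, meaning non-specific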
# HEK293 MPD ctr-1 – counter-screen for TRPC6 inhibitors: effect in parental HEK293 cells; membrane potential signal change, % at 10 µM; hit rate 60% among 920; parental HEK293 membrane potential dye fluorescence; shares compounds with TRPC6 inhibitor;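 active = membrane potential signal shifting up or down by more than 3 SD of buffer-only wells, on both duplicate plates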
# HEK293 MPD ctr-2 – parental HEK293 nonspecific activity of TRPC6 modulators; shares compounds with TRPC6 inhibitor; membrane potential dye fluorescence; membrane potential signal change, % at 10 µM; hit rate 51% among 2,400; AID 488924;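 active = membrane potential signal moves up or down beyond 5 SD from buffer-only wells, on both duplicate plates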
# HEK293 MPD ctr 2-2 – parental HEK293 nonspecific activity of TRPC6 modulators, second screen. inhibition, % at 10 µM. AID 488926. shares compounds with TRPC6 inhibitor. hit rate 14% among 2,400. membrane potential dye fluorescence; after compound, maximal acetylcholine stimulation;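 active = membrane potential signal drops by more than 5 SD from the mean control signal, in both duplicate plates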;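 also: plate controls were acetylcholine ECmax control wells for no effect and buffer only wells for full effect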
# TRPC4 ctr mod – mouse TRPC4 off-target activity of TRPC6 modulators; shares compounds with TRPC6 inhibitor; HEK293 TRPC4/mu-opioid, membrane potential fluorescence; percent change from control (negative = decrease, positive = increase), % at 10 µM; hit rate 69% among 2,400; AID 488927;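 active = membrane potential signal moved up or down beyond 5 SD of buffer control wells, in both duplicate plates, actives on both sides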;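 also: plate controls were assay buffer wells for no effect and DAMGO maximal-effect wells for full effect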
# TRPC4/MOR inh 2 – second check of whether TRPC6 modulators also affect mouse TRPC4; HEK293 TRPC4/mu-opioid, membrane potential dye fluorescence; stimulated with maximal-effect DAMGO; inhibition, % at 10 µM; hit rate 55% among 2,400; shares compounds with TRPC6 inhibitor;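 active = drop in membrane potential signal beyond 5 SD of the control wells in both duplicate plates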;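 also: TRPC4 counter screen for TRPC6 hits run under conditions tuned for TRPC6 not TRPC4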
# TRPC6 inh conf – mouse TRPC6 inhibitor confirmation; hit rate 43% among 3,300; shares compounds with TRPC6 inhibitor; inhibition, % at 10 µM; HEK293-TRPC6, membrane potential dye, ACh-evoked depolarization;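 active = fluorescence ratio falls more than 5 SD below the full-stimulation control mean, in both duplicate runs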;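 also: integrated fluorescence ratio of peak minus minimum over baseline after agonist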
# TRPC6 act conf – confirmation of mouse TRPC6 activators. shares compounds with TRPC6 inhibitor. HEK293-TRPC6 membrane potential dye fluorescence, FDSS. hit rate 11% among 2,800. activation, % at 10 µM;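 active = ratio signal rise beyond 5 SD above unstimulated control wells' mean, seen in both duplicate runs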;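 also: plate controls were buffer EC0 wells for no effect and acetylcholine ECmax response for full effect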
# The depositor's hits bear a star; i = inactive; . = no result shown.
SMILES,TRPC4 act,Kir21 inh,TRPC4 block,TRPC6 inhibitor,TRPC6 act,TRPC4 PAM,TRPC4 spec 2,TRPC4 spec,HEK293 MPD ctr 2-1,HEK293 MPD ctr-1,HEK293 MPD ctr-2,HEK293 MPD ctr 2-2,TRPC4 ctr mod,TRPC4/MOR inh 2,TRPC6 inh conf,TRPC6 act conf
OC(c1ccccc1)(c1ccccc1)C1CN2CCC1CC2 (centres undefined),i,-0.98,i,-7.87*,i,i,i,i,i,i,.,.,.,.,i,i
OC(c1ccccc1)(c1ccc(Cl)cc1)C1CN2CCC1CC2 (centres undefined),i,0,i,i,i,i,.,.,.,.,.,.,.,.,.,.
Cc1ccccc1OCCCn1cc(C(=O)C(=O)N2CCOCC2)c2ccccc21,i,-2.65,i,i,i,i,.,.,.,.,.,.,.,.,.,.
OC(Cc1ccccc1)(c1ccccc1)C1CN2CCC1CC2 (centres undefined),i,-1.2,i,-5.42*,i,i,.,.,.,.,152.5%*,i,33.0%*,i,52.0%*,.
CCC(C)N1CCN(C(=O)Cc2ccccc2)CC1 (centres undefined),i,-1.44,i,-7.1*,i,i,i,i,i,i,.,.,.,.,i,i
CC(NCc1ccccc1C(F)(F)F)C(O)c1ccccc1 (centres undefined),i,1.62,i,i,i,i,.,.,.,.,.,.,.,.,.,.
COc1cccc(O)c1CN1CCCC(C(=O)c2ccccc2SC)C1 (centres undefined),i,-0.83,i,-5.61*,i,i,.,.,.,.,192.5%*,i,26.0%*,54.5%*,i,.
C[C@H]1OC[C@@H](C[N+](C)(C)C)O1,88*,-0.33,i,-6.71*,i,i,i,34.0%*,i,4.8%*,.,.,.,.,70.1%*,.
N#CC(C#N)=NNc1ccc(-n2ccc(C(F)(F)F)n2)cc1,i,-6.02*,i,-9.24*,i,i,.,.,.,.,170.5%*,i,27.0%*,71.0%*,62.0%*,i
CCCCc1nc(N2CCNCC2)c(C#N)c2c1CSC(C)(C)C2,i,-2.63,i,-7.79*,i,i,44.5%*,i,i,0.9%*,.,.,.,.,i,i
COc1ccc(C(CN(C)C)C2(O)CCCCC2)cc1 (centres undefined),i,-0.75,i,i,i,i,.,.,.,.,.,.,.,.,.,.
CN1CCC(N(C)c2nc(-c3ccccc3)nc3ccccc23)CC1,i,-0.98,i,-7.61*,i,15*,.,.,.,.,-305.5%*,87.5%*,-54.0%*,65.5%*,74.5%*,i
OC(Cn1c2ccccc2c2ccccc21)C[n+]1cccc2ccccc21 (centres undefined),i,-5.16*,i,-6.71*,i,i,i,-27.5%*,i,-334.5%*,.,.,.,.,59.2%*,i
CCOc1ccc(-n2c(O)c(C=Nc3ccc(NC(C)=O)cc3)c(=O)[nH]c2=O)cc1,i,-0.61,i,i,i,i,.,.,.,.,.,.,.,.,.,.
O=C(CCN1C(=O)COc2ccccc21)N1CCC2(CC1)OCCO2,i,0.5,i,i,i,i,.,.,.,.,.,.,.,.,.,.
CC(=O)Nc1ccc(C(c2c(O)c3ccccc3oc2=O)c2c(C)n(C)n(-c3ccccc3)c2=O)cc1 (centres undefined),i,-1.32,i,i,i,i,.,.,.,.,.,.,.,.,.,.
Cc1ccc(CN2C3CCCC2CC(NC(=O)Nc2cccc(F)c2)C3)cc1 (centres undefined),53*,-2.21,i,-6.49*,i,i,.,.,.,.,i,i,26.5%*,95.5%*,49.0%*,.
CC(=O)c1c(O)n(-c2cccc(Cl)c2)c(=O)[nH]c1=O (tested in a mixture with another compound),i,-0.23,i,i,i,i,.,.,.,.,.,.,.,.,.,.
Clc1cnc(Oc2ccc(Oc3ncc(Cl)cc3Cl)cc2)c(Cl)c1,i,0.73,i,i,i,i,.,.,.,.,.,.,.,.,.,.
